Experimental data: ChEMBL document CHEMBL2093137, “WHO-TDR NTD Screening”
≈ marks a conversion by molar mass, not a printed value.

Assays:
Leishmania infantum = experiment: WHO-TDR: Leishmaniasis; format: functional, organism-based, Mus musculus; conditions: Macrophage
Summary of the method: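 The screened collection came from Life Chemicals: 10,000 diverse compounds selected after filtering for drug-likeness and reactive groups. Each was tested in a whole-organism assay against Leishmania infantum MHOM/MA(BE)/67 amastigotes inside murine peritoneal macrophages, using previously published standard procedures and a reference drug as positive control. Results are IC50 values for antiparasitic potency.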

Trypanosoma cruzi = experiment: WHO-TDR: Chagas disease; format: functional, organism-based, Homo sapiens; conditions: MRC5
Summary of the method: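 Each IC50 reflects antiparasitic potency against intracellular amastigotes of Trypanosoma cruzi Tulahuen CL2 beta-galactosidase strain. These were cultured in MRC-5SV2 human lung fibroblasts and exposed to a 10,000-compound diverse Life Chemicals library screened according to published standard procedures with a reference drug as positive control.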

Schistosoma mansoni = experiment: WHO-TDR: Schistosomiasis; format: functional; set-up: concentration or dose not given beside the values
Summary of the method: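 Larval and/or adult Schistosoma mansoni (Puerto Rican strain) were tested whole against 10,000 diverse compounds from Life Chemicals. The procedure was a previously published standard one, using a reference drug as positive control. Results are expressed as percent inhibition and IC50.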

Brugia malayi = experiment: WHO-TDR: Lymphatic Filariasis; format: functional; set-up: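 tested at 10 µM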
Summary of the method: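 Percent inhibition and IC50 describe activity against Brugia malayi microfilariae in a whole-organism screen. The screen used previously published standard procedures with reference drugs as positive controls. Compounds came from a diverse Life Chemicals library of 10,000, filtered for drug-likeness and reactive groups.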

[1] = WHO-TDR: Cytotoxicity; format: toxicity, cell-based; conditions: human, MRC5 cells
[2] = tested on: Trypanosoma brucei brucei; experiment: WHO-TDR: Human African Trypanosomiasis (HAT); format: functional, organism-based; conditions: Squib-427
Summary of the method: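 Screening used a 10,000-compound diverse library supplied by Life Chemicals and filtered for drug-likeness and reactive groups. Whole bloodstream-form parasites of Trypanosoma brucei Squib 427 strain were assayed according to previously published standard procedures, with reference drugs as positive controls. The reported measure is IC50, reflecting antiparasitic potency.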

Plasmodium falciparum K1 = experiment: WHO-TDR: Malaria; format: functional, organism-based, Homo sapiens; conditions: Erythrocyte
Summary of the method: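 This whole-organism screen covered 10,000 drug-likeness-filtered and reactive-group-filtered compounds from Life Chemicals. The target was the Plasmodium falciparum K1 strain in human red blood cells, and the readout was antiplasmodial IC50.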

Onchocerca lienalis = experiment: WHO-TDR: Onchocerciasis; format: functional; set-up: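 at 12.5 µM on microfilariae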
Summary of the method: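 Onchocerca ochengi or Onchocerca lienalis, animal pathogens used as surrogates for the human parasite, were screened as whole microfilariae against a 10,000-compound diverse library from Life Chemicals. The reported measures of activity are percent inhibition and IC50.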

Row | Structure (SMILES) | IC50 (Leishmania infantum) | IC50 (Trypanosoma cruzi) | % Inhibition (Schistosoma mansoni) | % Inhibition (Brugia malayi) | IC50 [1] | IC50 [2] | IC50 (Plasmodium falciparum K1) | % Inhibition (Onchocerca lienalis)
1 | COc1ccccc1-c1nnc(NC(=O)c2ccc(S(=O)(=O)N(C)Cc3ccco3)cc2)o1 | 9.57 µg/mL (≈ 20.4 µM) | 0.511 µg/mL (≈ 1.09 µM) | 0% | 0% | 5.89 µg/mL (≈ 12.6 µM) | 4.55 µg/mL (≈ 9.71 µM) | 10.2 µg/mL (≈ 21.8 µM) | 0%
2 | Cc1cccc(-c2nc(CCNC(=O)c3ccco3)cs2)c1 | 3.95 µg/mL (≈ 12.7 µM) | 2.46 µg/mL (≈ 7.87 µM) | 0% | 0% | 4.35 µg/mL (≈ 13.9 µM) | 0.307 µg/mL (≈ 0.983 µM) | 6.12 µg/mL (≈ 19.6 µM) | 0%
3 | CS(=O)(=O)NCC(c1ccco1)S(=O)(=O)c1ccc(Cl)cc1 (stereo not drawn) | > 10.9 µg/mL | 0.513 µg/mL (≈ 1.41 µM) | 0% | 33.33% | > 10.9 µg/mL | 10.9 µg/mL (≈ 30 µM) | > 10.9 µg/mL | 6.7%
4 | COc1ccc(Cl)c2sc(NC(=O)c3ccc(Cl)cc3Cl)nc12 | 0.377 µg/mL (≈ 0.972 µM) | 3.62 µg/mL (≈ 9.34 µM) | 0% | 0% | 4.96 µg/mL (≈ 12.8 µM) | > 11.6 µg/mL | > 11.6 µg/mL | 0%
5 | O=C(COc1ccccc1)Oc1ccc2nc(N3CCN(c4ccccc4)CC3)sc2c1 | 1.96 µg/mL (≈ 4.4 µM) | 9.76 µg/mL (≈ 21.9 µM) | 0% | 0% | > 13.4 µg/mL | > 13.4 µg/mL | > 13.4 µg/mL | 0%
6 | O=C(Nc1ccncc1)c1cccn(Cc2ccc(F)cc2)c1=O | > 9.7 µg/mL | 0.45 µg/mL (≈ 1.39 µM) | 0% | 0% | 2.53 µg/mL (≈ 7.83 µM) | > 9.7 µg/mL | > 9.7 µg/mL | -1%
7 | CCS(=O)(=O)c1cccc(C(=O)Nc2nc3c(s2)CSc2ccccc2-3)c1 | 0.405 µg/mL (≈ 0.972 µM) | 0.412 µg/mL (≈ 0.989 µM) | 75% | 0% | 4 µg/mL (≈ 9.6 µM) | 0.395 µg/mL (≈ 0.948 µM) | > 12.5 µg/mL | 46.7%
8 | CCOc1ccc(-c2ccc(OCCNS(=O)(=O)c3cc(C)c(C)cc3C)nn2)cc1 | > 13.2 µg/mL | 0.752 µg/mL (≈ 1.7 µM) | 0% | 0% | > 13.2 µg/mL | 4.24 µg/mL (≈ 9.6 µM) | > 13.2 µg/mL | 13.3%
9 | CSc1ccccc1-c1nnc(NC(=O)c2ccc(Cl)s2)o1 | > 10.6 µg/mL | 0.416 µg/mL (≈ 1.18 µM) | 0% | 0% | > 10.6 µg/mL | 0.856 µg/mL (≈ 2.43 µM) | > 10.6 µg/mL | 86.4%
10 | COc1ccc(C)c2sc(N(CCCN(C)C)C(=O)c3ccccc3SC)nc12 | 4.53 µg/mL (≈ 10.5 µM) | 5.29 µg/mL (≈ 12.3 µM) | 0% | 0% | 4.42 µg/mL (≈ 10.3 µM) | 0.432 µg/mL (≈ 1.01 µM) | 0.506 µg/mL (≈ 1.18 µM) | 13.3%
11 | CCCc1cc(=O)n(CC(=O)Nc2ccc(C)cc2)c(-n2nc(C)cc2C)n1 | > 11.4 µg/mL | 0.764 µg/mL (≈ 2.01 µM) | 0% | 0% | 10.5 µg/mL (≈ 27.6 µM) | 6.35 µg/mL (≈ 16.7 µM) | > 11.4 µg/mL | 27.7%
12 | O=C(CSc1ccc(-c2ccc(-n3cccn3)cc2)nn1)Nc1ccc2c(c1)OCO2 | 0.419 µg/mL (≈ 0.971 µM) | > 12.9 µg/mL | 0% | 0% | > 12.9 µg/mL | > 12.9 µg/mL | > 12.9 µg/mL | 13.3%
13 | COc1cccc(-n2ccnc2SCC(=O)Nc2ccccc2C(F)(F)F)c1 | > 12.2 µg/mL | > 12.2 µg/mL | 0% | 0% | > 12.2 µg/mL | 0.422 µg/mL (≈ 1.04 µM) | > 12.2 µg/mL | 0%
14 | CS(=O)(=O)c1ccc(CC(=O)Nc2nc(-c3ccc(Cl)s3)cs2)cc1 | 4.01 µg/mL (≈ 9.71 µM) | 0.575 µg/mL (≈ 1.39 µM) | 0% | 0% | 1.53 µg/mL (≈ 3.7 µM) | > 12.4 µg/mL | > 12.4 µg/mL | 11.35%
15 | CC(C)(C)c1ccc(C(=O)Nc2sccc2C(N)=O)cc1 | 1.95 µg/mL (≈ 6.46 µM) | 2.41 µg/mL (≈ 7.98 µM) | 0% |  | 4.3 µg/mL (≈ 14.2 µM) | 0.633 µg/mL (≈ 2.09 µM) | 2.68 µg/mL (≈ 8.87 µM) | 13.3%
16 | O=C(Nc1nnc(SCc2ccccc2Cl)s1)C1CCCCC1 | 5.1 µg/mL (≈ 13.9 µM) | 4.94 µg/mL (≈ 13.4 µM) | 0% |  | > 11 µg/mL | 0.356 µg/mL (≈ 0.967 µM) | 1.45 µg/mL (≈ 3.95 µM) | 0%

Row | Structure (SMILES) | IC50 (Leishmania infantum) | IC50 (Trypanosoma cruzi) | % Inhibition (Schistosoma mansoni) | % Inhibition (Brugia malayi) | IC50 [1] | IC50 [2] | IC50 (Plasmodium falciparum K1) | % Inhibition (Onchocerca lienalis)
17 | O=C(Cc1ccc(Cl)cc1)Nc1cccc(-c2nc3cccnc3s2)c1 | 0.369 µg/mL (≈ 0.971 µM) | > 11.4 µg/mL | 58.3% |  | > 11.4 µg/mL | > 11.4 µg/mL | > 11.4 µg/mL | 66.7%
18 | CCOC(=O)c1c(NC(=O)C2COc3ccccc3O2)sc2c1CC(C)(C)NC2(C)C (stereo not drawn) | 4.22 µg/mL (≈ 9.49 µM) | 4.1 µg/mL (≈ 9.22 µM) | 91.7% |  | 5.73 µg/mL (≈ 12.9 µM) | 0.396 µg/mL (≈ 0.891 µM) | 4.01 µg/mL (≈ 9.02 µM) | 0%
19 | Cc1cc(NC(=O)CSc2ccc3nnc(-c4cccs4)n3n2)no1 | 4.29 µg/mL (≈ 11.5 µM) | 4.97 µg/mL (≈ 13.4 µM) | 0% |  | > 11.2 µg/mL | > 11.2 µg/mL | 0.155 µg/mL (≈ 0.416 µM) | 6.7%
20 | CN(C(=O)CN1CC(=O)Oc2ccccc21)c1ccc(O)cc1 | 3.03 µg/mL (≈ 9.71 µM) | 0.548 µg/mL (≈ 1.75 µM) | 0% |  | 2.96 µg/mL (≈ 9.49 µM) | 2.66 µg/mL (≈ 8.52 µM) | 2.22 µg/mL (≈ 7.11 µM) | 20%
21 | O=C(CSc1nnc(NC(=O)COc2ccc(Cl)cc2)s1)NCc1ccco1 | 0.467 µg/mL (≈ 1.06 µM) | 0.408 µg/mL (≈ 0.93 µM) | 0% |  | 0.462 µg/mL (≈ 1.05 µM) | 0.428 µg/mL (≈ 0.975 µM) | 1.44 µg/mL (≈ 3.28 µM) | 6.7%
22 | O=C(Nc1ccc2c(c1)OCCO2)c1oc2ccccc2c1NC(=O)C1c2ccccc2Oc2ccccc21 | 5.04 µg/mL (≈ 9.71 µM) | > 15.6 µg/mL | 100% |  | > 15.6 µg/mL | > 15.6 µg/mL | 5.04 µg/mL (≈ 9.72 µM) | 0%
23 | CCOC(=O)c1c(NC(=O)Cn2c(-n3nc(C)cc3C)nc(CC)cc2=O)sc2c1CCCCC2 | > 14.9 µg/mL | 0.724 µg/mL (≈ 1.45 µM) | 0% |  | > 14.9 µg/mL | > 14.9 µg/mL | 4.44 µg/mL (≈ 8.93 µM) | 0%
24 | O=C(O)CCCCCN1C(=O)/C(=C\c2ccccc2O)SC1=S | > 10.5 µg/mL | 0.653 µg/mL (≈ 1.86 µM) | 0% |  | > 10.5 µg/mL | 4.06 µg/mL (≈ 11.5 µM) | > 10.5 µg/mL | 6.7%
25 | CCN(CC)c1ccc(NC(=O)Cc2csc(NC(=O)c3cc(OC)cc(OC)c3)n2)c(C)c1 | 4.69 µg/mL (≈ 9.71 µM) | 1 µg/mL (≈ 2.08 µM) | 0% |  | > 14.5 µg/mL | 0.493 µg/mL (≈ 1.02 µM) | 4.28 µg/mL (≈ 8.87 µM) | 20%
26 | Cn1cc(S(=O)(=O)N2CCN(C(c3ccccc3)c3ccccc3)CC2)c(=O)n(C)c1=O | 3.65 µg/mL (≈ 8.02 µM) | 0.34 µg/mL (≈ 0.749 µM) | 0% |  | > 11.5 µg/mL | 2.16 µg/mL (≈ 4.75 µM) | > 11.5 µg/mL | 0%
27 | CCn1/c(=N\C(=O)c2ccc(C(C)=O)cc2)sc2cc(C)ccc21 | > 10.2 µg/mL | 0.321 µg/mL (≈ 0.948 µM) | 0% |  | > 10.2 µg/mL | > 10.2 µg/mL | > 10.2 µg/mL | 80%
28 | CN(C)CCCN(C(=O)CCSc1ccccc1)c1nc2cc3c(cc2s1)OCO3 | 0.466 µg/mL (≈ 1.05 µM) | 0.416 µg/mL (≈ 0.938 µM) | 0% |  | 3.54 µg/mL (≈ 7.97 µM) | 2 µg/mL (≈ 4.51 µM) | 3.42 µg/mL (≈ 7.7 µM) | 0%
29 | O=C(CSc1nnc(NC(=O)c2ccccc2C(F)(F)F)s1)Nc1ccc2c(c1)OCO2 | 4.55 µg/mL (≈ 9.44 µM) | 4.76 µg/mL (≈ 9.86 µM) | 0% |  | 3.97 µg/mL (≈ 8.23 µM) | 0.45 µg/mL (≈ 0.933 µM) | 0.653 µg/mL (≈ 1.35 µM) | 0%
30 | C#CCn1/c(=N/C(=O)CN2C(=O)c3ccccc3C2=O)sc2c3ccccc3ccc21 | 0.413 µg/mL (≈ 0.971 µM) | > 11.4 µg/mL | 0% |  | > 11.4 µg/mL | > 11.4 µg/mL | > 11.4 µg/mL | 13.3%
31 | CC(C)(C)C(=O)Nc1nnc(SCC(=O)Nc2ccc(Cl)c(Cl)c2)s1 | 4.51 µg/mL (≈ 10.7 µM) | 4.66 µg/mL (≈ 11.1 µM) | 0% |  | 2.84 µg/mL (≈ 6.78 µM) | 0.456 µg/mL (≈ 1.09 µM) | 1.13 µg/mL (≈ 2.69 µM) | 0%
32 | CC(C)c1ccc2nc(NC(=O)c3ccc(C#N)cc3)sc2c1 | > 7 µg/mL | > 7 µg/mL | 0% |  | > 7 µg/mL | 0.312 µg/mL (≈ 0.971 µM) | > 7 µg/mL | 0%
